Reference: ChEMBL document CHEMBL1137710, “Synthesis and in vitro antitumor activity of new quinoxaline derivatives” (2009)

Key:
Type in all cases: functional
CAKI-1 = test: Growth inhibition of human Caki1 cells after 48 hrs by sulforhodamine B assay; details: CAKI-1, 48 h
Summary of the method: (§1)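 NCI 60-human-tumor-cell-line panel, with compounds tested over a 5-log dose range. Values are taken from dose-response curves as log10 molar concentrations: GI50 is 50% net growth inhibition, TGI is total growth inhibition, and LC50 is 50% net cell death.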

HCT-116 = test: Growth inhibition of human HCT116 cells after 48 hrs by sulforhodamine B assay; details: HCT-116, 48 h; summary of the method: as §1
OVCAR-5 = test: Growth inhibition of human OVCAR5 cells after 48 hrs by sulforhodamine B assay; details: OVCAR-5, 48 h; summary of the method: as §1
TK-10 = test: Growth inhibition of human TK10 cells after 48 hrs by sulforhodamine B assay; details: TK-10, 48 h
Summary of the method: (§2)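 Run in the NCI 60-human-tumour-cell-line panel, tested over a 5-log dose range. Dose–response curves gave three values per cell line, each as a log10 molar concentration: GI50 (50% inhibition of net cell growth), TGI (total inhibition of net growth) and LC50 (50% net cell death). The mean graph midpoint is the arithmetic mean over all lines, with insensitive lines entered at the highest concentration tested.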

COLO 205 = test: Growth inhibition of human COLO205 cells after 48 hrs by sulforhodamine B assay; details: COLO 205, 48 h; summary of the method: as §1
NCI-H522 = test: Growth inhibition of human NCI-H522 cells after 48 hrs by sulforhodamine B assay; details: NCI-H522, 48 h; summary of the method: as §1
U-251 = test: Growth inhibition of human U251 cells after 48 hrs by sulforhodamine B assay; details: U-251, 48 h; summary of the method: as §2
DU-145 = test: Growth inhibition of human DU145 cells after 48 hrs by sulforhodamine B assay; details: DU-145, 48 h; summary of the method: as §1
NCI-H322M = test: Growth inhibition of human NCI-H322M cells after 48 hrs by sulforhodamine B assay; summary of the method: as §1
SK-MEL-5 = test: Growth inhibition of human SK-MEL-5 cells after 48 hrs by sulforhodamine B assay; details: SK-MEL-5, 48 h; summary of the method: as §1
MDA-MB-435 = test: Growth inhibition of human MDA-MB-435 cells after 48 hrs by sulforhodamine B assay; details: MDA-MB-435, 48 h; summary of the method: as §1
MDA-MB-231 = test: Growth inhibition of human MDA-MB-231 cells after 48 hrs by sulforhodamine B assay; details: MDA-MB-231, 48 h; summary of the method: as §1
OVCAR-4 = test: Growth inhibition of human OVCAR4 cells after 48 hrs by sulforhodamine B assay; details: OVCAR-4, 48 h; summary of the method: as §1
NCI/ADR-RES = test: Growth inhibition of human NCI/ADR-RES cells after 48 hrs by sulforhodamine B assay; summary of the method: as §1
RXF 393 = test: Growth inhibition of human RXF393 cells after 48 hrs by sulforhodamine B assay; details: RXF 393, 48 h; summary of the method: as §1
PC-3 = test: Growth inhibition of human PC3 cells after 48 hrs by sulforhodamine B assay; details: PC-3, 48 h; summary of the method: as §1
SW-620 = test: Growth inhibition of human SW620 cells after 48 hrs by sulforhodamine B assay; details: SW-620, 48 h; summary of the method: as §2
OVCAR-8 = test: Growth inhibition of human OVCAR8 cells after 48 hrs by sulforhodamine B assay; details: OVCAR-8, 48 h; summary of the method: as §1
NCI-H460 = test: Anticancer activity against human NCI-H460 cells assessed as cell growth at 100 uM after 48 hrs by sulforhodamine B assay; details: NCI-H460, 48 h, read-out: Activity
K562 = test: Growth inhibition of human K562 cells after 48 hrs by sulforhodamine B assay; details: K562, 48 h; summary of the method: as §1
A549 = test: Growth inhibition of human A549 cells after 48 hrs by sulforhodamine B assay; details: A549, 48 h; summary of the method: as §1
SK-MEL-28 = test: Growth inhibition of human SK-MEL-28 cells after 48 hrs by sulforhodamine B assay; details: SK-MEL-28, 48 h; summary of the method: as §1
LOX IMVI = test: Growth inhibition of human LOXIMVI cells after 48 hrs by sulforhodamine B assay; summary of the method: as §1
IGROV-1 = test: Growth inhibition of human IGROV1 cells after 48 hrs by sulforhodamine B assay; details: IGROV-1, 48 h; summary of the method: as §1
786-0 = test: Growth inhibition of human 786-0 cells after 48 hrs by sulforhodamine B assay; details: 786-0, 48 h; summary of the method: as §1
SF-295 = test: Growth inhibition of human SF295 cells after 48 hrs by sulforhodamine B assay; details: SF-295, 48 h; summary of the method: as §1
MCF7 = test: Anticancer activity against human MCF7 cells assessed as cell growth at 100 uM after 48 hrs by sulforhodamine B assay; details: MCF7, 48 h, read-out: Activity
SF-268 = test: Growth inhibition of human SF268 cells after 48 hrs by sulforhodamine B assay; details: SF-268, 48 h; summary of the method: as §1
M14 = test: Growth inhibition of human M14 cells after 48 hrs by sulforhodamine B assay; details: M14, 48 h; summary of the method: as §1
[1] = Growth inhibition of human Hs 578T cells after 48 hrs by sulforhodamine B assay; summary of the method: as §1
[2] = read-out: pLC50 (the source's name) (converted)

SMILES: Nc1cc(N)c2nc(-c3ccccc3)c(NCc3ccc(F)cc3)nc2c1
- GI50 (CAKI-1): 15.1 µM
- CC50 (CAKI-1; [2]): 89.1 µM
- TGI (CAKI-1; read-out: pTGI (converted)): 37.2 µM
- GI50 (HCT-116): 12.9 µM
- LC50 (concentration causing 50% net cell death) (HCT-116): > 100 µM
- TGI (HCT-116; read-out: pTGI (converted)): > 100 µM
- GI50 (OVCAR-5): 2.63 µM
- CC50 (OVCAR-5; [2]): > 100 µM
- TGI (OVCAR-5; read-out: pTGI (converted)): 7.59 µM
- GI50 (TK-10): 5.89 µM
- CC50 (TK-10; [2]): 53.7 µM
- TGI (TK-10; read-out: pTGI (converted)): 20 µM
- GI50 (COLO 205): 2.51 µM
- LC50 (50% net cell kill) (COLO 205): > 100 µM
- TGI (COLO 205; read-out: pTGI (converted)): 6.17 µM
- GI50 (NCI-H522): > 100 µM
- LC50 (NCI-H522): > 100 µM
- TGI (NCI-H522; read-out: pTGI (converted)): > 100 µM
- GI50 (U-251): 1.58 µM
- LC50 (50% net cell kill) (U-251): 6.31 µM
- TGI (U-251; read-out: pTGI (converted)): 3.16 µM
- GI50 (DU-145): 1.51 µM
- CC50 (DU-145; [2]): 9.77 µM
- TGI (DU-145; read-out: pTGI (converted)): 3.8 µM
- GI50 (NCI-H322M): 3.47 µM
- LC50 (NCI-H322M): 40.7 µM
- TGI (NCI-H322M; read-out: pTGI (converted)): 11.5 µM
- GI50 (SK-MEL-5): 1.86 µM
- CC50 (SK-MEL-5; [2]): 6.92 µM
- TGI (SK-MEL-5; read-out: pTGI (converted)): 3.63 µM
- GI50 (MDA-MB-435): 2 µM
- CC50 (MDA-MB-435; [2]): 6.92 µM
- TGI (MDA-MB-435; read-out: pTGI (converted)): 3.72 µM
- GI50 (MDA-MB-231): 2.14 µM
- CC50 (MDA-MB-231; [2]): 19.5 µM
- TGI (MDA-MB-231; read-out: pTGI (converted)): 5.13 µM
- GI50 (OVCAR-4): 1.7 µM
- CC50 (OVCAR-4; [2]): 60.3 µM
- TGI (OVCAR-4; read-out: pTGI (converted)): 8.13 µM
- GI50 (NCI/ADR-RES): 2.45 µM
- CC50 (NCI/ADR-RES; [2]): 28.2 µM
- TGI (NCI/ADR-RES; read-out: pTGI (converted)): 5.75 µM
- GI50 (RXF 393): 12.3 µM
- CC50 (RXF 393; [2]): 60.3 µM
- TGI (RXF 393; read-out: pTGI (converted)): 26.9 µM
- GI50 (PC-3): 3.47 µM
- CC50 (PC-3; [2]): > 100 µM
- TGI (PC-3; read-out: pTGI (converted)): 15.5 µM
- GI50 (SW-620): 2.19 µM
- CC50 (SW-620; [2]): > 100 µM
- TGI (SW-620; read-out: pTGI (converted)): 9.55 µM
- GI50 (OVCAR-8): 2.63 µM
- CC50 (OVCAR-8; [2]): 21.9 µM
- TGI (OVCAR-8; read-out: pTGI (converted)): 6.03 µM
- growth at 100 µM (NCI-H460): 1%
- GI50 (K562): 4.37 µM
- LC50 (K562): > 100 µM
- TGI (K562; read-out: pTGI (converted)): > 100 µM
- GI50 (A549): 17.8 µM
- LC50 (A549): 69.2 µM
- TGI (A549; read-out: pTGI (converted)): 34.7 µM
- GI50 (SK-MEL-28): 1.91 µM
- CC50 (SK-MEL-28; [2]): 7.41 µM
- TGI (SK-MEL-28; read-out: pTGI (converted)): 3.8 µM
- GI50 (LOX IMVI): 1.51 µM
- LC50 (LOX IMVI): 6.61 µM
- TGI (LOX IMVI; read-out: pTGI (converted)): 3.16 µM
- GI50 (IGROV-1): 3.09 µM
- CC50 (IGROV-1; [2]): > 100 µM
- TGI (IGROV-1; read-out: pTGI (converted)): > 100 µM
- GI50 (786-0): 23.4 µM
- CC50 (786-0; [2]): > 100 µM
- TGI (786-0; read-out: pTGI (converted)): 61.7 µM
- GI50 (SF-295): 3.47 µM
- LC50 (50% net cell kill) (SF-295): 64.6 µM
- TGI (SF-295; read-out: pTGI (converted)): 13.5 µM
- growth at 100 µM (MCF7): 1%
- GI50 (SF-268): 2.82 µM
- LC50 (SF-268): 40.7 µM
- TGI (SF-268; read-out: pTGI (converted)): 7.59 µM
- GI50 (M14): 23.4 µM
- CC50 (M14; [2]): > 100 µM
- TGI (M14; read-out: pTGI (converted)): 56.2 µM
- GI50 [1]: 4.9 µM
- CC50 [1, 2]: > 100 µM
- TGI ([1]; read-out: pTGI (converted)): > 100 µM
